Active and inactive are the calls of the source. No cut-off for these calls is given here.
Experiments:
Mus musculus [1] = experiment: Toxicity in ICR mouse assessed as hypoglycemic effect at 15 mg/kg, po measured up to 180 mins; assay type: organism-based; conditions: in vivo, 3 h
How it was run: (§1)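 Normal male ICR mice, 10 weeks, fasted overnight (12 h), n = 6 per group. Single oral dose in 0.5% CMC vehicle, no glucose load. Tail-tip blood glucose by test strips at 0, 30, 60, 90, 120 and 180 min after dosing. Mean ± SEM for six animals, Student's t-test.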

[2] = target: T1, Free fatty acid receptor 1 (Homo sapiens, UniProt O14842); experiment: Agonist activity at human FFA1 expressed in CHO cells assessed as intracellular Ca2+ level at 100 nM measured for 90 secs by Fluo-4 AM-based FLIPR assay; assay type: functional, cell-based
T1 sequence (O14842 whole entry): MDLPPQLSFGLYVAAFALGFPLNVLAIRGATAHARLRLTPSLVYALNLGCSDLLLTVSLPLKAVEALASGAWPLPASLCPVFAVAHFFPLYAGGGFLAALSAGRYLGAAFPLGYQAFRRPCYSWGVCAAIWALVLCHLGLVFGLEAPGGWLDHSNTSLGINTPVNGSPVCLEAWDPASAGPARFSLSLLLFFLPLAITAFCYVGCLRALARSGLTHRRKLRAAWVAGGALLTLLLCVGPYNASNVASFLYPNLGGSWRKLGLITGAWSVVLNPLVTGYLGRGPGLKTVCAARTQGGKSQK
How it was run: (§2)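 CHO cells stably expressing human FFA1 (NM_005303), 15K cells/well, cultured overnight at 37 °C in 5% CO2. Cells were washed with HBSS, then loaded for 60 min at 37 °C with Fluo 4-AM 2.5 μg/mL, fatty acid-free BSA 0.1% and probenecid 2.5 mmol/L. Single screening concentration added and Ca2+ flux read on FLIPR Tetra for 90 s. Activity = (A−B)/(C−B)×100 against vehicle (B) and 10 μM γ-linolenic acid (C). Mean of three independent experiments.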

[3] = target: T1, Free fatty acid receptor 1; experiment: Agonist activity at human FFA1 expressed in CHO cells assessed as intracellular Ca2+ level at 300 nM measured for 90 secs by Fluo-4 AM-based FLIPR assay; assay type: functional, cell-based; how it was run: as §2
[4] = target: T1, Free fatty acid receptor 1; experiment: Agonist activity at human FFA1 expressed in CHO cells assessed as intracellular Ca2+ level measured for 90 secs by Fluo-4 AM-based FLIPR assay; assay type: functional, cell-based
How it was run: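 Calcium flux in CHO cells stably expressing human FFA1, plated at 15K cells/well overnight, loaded 60 min at 37 °C with Fluo 4-AM (2.5 μg/mL), 0.1% fatty acid-free BSA and 2.5 mmol/L probenecid. Various concentrations added and read by FLIPR for 90 s. Response normalised to vehicle and 10 μM γ-linolenic acid. EC50 from concentration–response fit, mean of three independent determinations.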

Mus musculus [5] = experiment: Decrease in plasma glucose level in po dosed ICR mouse administered as single dose 30 mins prior to glucose challenge measured up to 120 mins by OGTT; assay type: functional, organism-based
How it was run: (§3)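 Male ICR mice, 10 weeks old, fasted 12 h and randomized (n = 6/group). Single oral dose in 0.5% CMC (10 mL/kg), followed 30 min later by oral glucose 3 g/kg as a 30% solution. Tail-vein blood at −30, 0, 15, 30, 45, 60 and 120 min, glucose read with test strips. Mean ± SEM, two-tailed Student's t-test against vehicle.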

Mus musculus [6] = experiment: Toxicity in ICR mouse assessed as hypoglycemic effect at 80 mg/kg, po measured up to 180 mins; assay type: organism-based; conditions: in vivo, 3 h; how it was run: as §1
Mus musculus [7] = experiment: Antihyperglycemic activity in STZ-induced type 2 diabetic C57BL/6 mouse model at 20 mg/kg, po administered as single dose 30 mins prior to glucose challenge measured up to 120 mins by OGTT; assay type: functional, organism-based
How it was run: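 Male C57BL/6 mice fed 45%-fat diet for 4 weeks, given STZ 80 mg/kg i.p., then kept on high-fat diet another 4 weeks; fasting glucose ≥11.1 mmol/L counted as diabetic. After a 12 h fast, n = 6/group, oral dose in 0.5% CMC, then 2 g/kg glucose (20% solution) orally 30 min later. Tail blood at −30, 0, 15, 30, 45, 60, 120 min, read with glucose strips.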

Mus musculus [8] = experiment: Decrease in plasma glucose level in ICR mouse at 20 mg/kg, po administered as single dose 30 mins prior to glucose challenge measured up to 120 mins by OGTT; assay type: functional, organism-based; how it was run: as §3

Row | Activity [2] [%] | Activity [3] [%] | SMILES | further results
1 | – | – | COc1ccc(Cl)cc1C(=O)NCCc1ccc(S(=O)(=O)NC(=O)NC2CCCCC2)cc1 [GLYBURIDE] | Activity (Mus musculus [1]): Toxic
2 | 28.6 | 41.9 | O=C(O)CC1COc2cc(OCc3cccc(-n4cccc4)c3)ccc21 (stereo unspecified) | –
3 | 41.2 | 55.7 | O=C(O)CC1COc2cc(OCc3cccc(N4CCOCC4)c3)ccc21 (stereo unspecified) | –
4 | 54.6 | – | CCOc1ccc(COc2ccc3c(c2)OCC3CC(=O)O)cc1-n1c(C)ccc1C (stereo unspecified) | EC50 [4]: 0.0612 µM
5 | 8.28 | 25.9 | O=C(O)CC1COc2cc(OCc3cccc(N4CCS(=O)(=O)CC4)c3)ccc21 (stereo unspecified) | –
6 | 63.8 | – | COc1ccc(COc2ccc3c(c2)OCC3CC(=O)O)cc1-n1c(C)ccc1C (stereo unspecified) | Activity (Mus musculus [5]): Dose-dependent effect; EC50 [4]: 0.0347 µM; Activity (Mus musculus [6]): Non-toxic; Activity (Mus musculus [7]): Active
7 | 40.8 | – | Cc1ccc(C)n1-c1cc(COc2ccc3c(c2)OCC3CC(=O)O)ccc1OCc1ccccc1 (stereo unspecified) | –
8 | – | – | Cc1cc(OCCCS(C)(=O)=O)cc(C)c1-c1cccc(COc2ccc3c(c2)OC[C@H]3CC(=O)O)c1 | Activity (Mus musculus [8]): Active; Activity (Mus musculus [7]): Active
9 | 31.7 | – | COCc1cc(C)n(-c2cccc(COc3ccc4c(c3)OCC4CC(=O)O)c2)c1C (stereo unspecified) | –
10 | 25.7 | – | Cc1cc(C(=O)N(C)C)c(C)n1-c1cccc(COc2ccc3c(c2)OCC3CC(=O)O)c1 (stereo unspecified) | –
11 | 38.2 | 52.2 | O=C(O)CC1COc2cc(OCc3cccc(N4CCSCC4)c3)ccc21 (stereo unspecified) | –
12 | 34.6 | 50.3 | O=C(O)CC1COc2cc(OCc3cccc(N4CCCCC4)c3)ccc21 (stereo unspecified) | –
13 | 62.6 | 74.4 | Cc1cccc(C)c1-c1cccc(COc2ccc3c(c2)OCC3CC(=O)O)c1 (stereo unspecified) | EC50 [4]: 0.0384 µM
14 | 43.7 | 56.3 | O=C(O)CC1COc2cc(OCc3cccc(N4CCCC4)c3)ccc21 (stereo unspecified) | –
15 | 59.9 | 71.3 | Cc1ccc(C)n1-c1cccc(COc2ccc3c(c2)OCC3CC(=O)O)c1 (stereo unspecified) | EC50 [4]: 0.0469 µM

From ChEMBL document CHEMBL3779832, “Discovery of novel pyrrole-based scaffold as potent and orally bioavailable free fatty acid receptor 1 agonists for the treatment of type 2 diabetes” (Bioorg Med Chem, 2016)
